ChEMBL document CHEMBL4477211, “Synthesis and Investigation of Tetrahydro-β-carboline Derivatives as Inhibitors of the Breast Cancer Resistance Protein (ABCG2)” (J Med Chem, 2016)

Experiments:
[1] = molecular target: T1, Broad substrate specificity ATP-binding cassette transporter ABCG2 (Homo sapiens, UniProt Q9UNQ0); assay: Inhibition of human ABCG2 expressed in MDCK2 cells assessed as reduction in pheophorbide A efflux pre-incubated for 30 mins before pheophorbide A addition and measured for 120 mins by flow cytometry
T1 sequence (Q9UNQ0 whole entry): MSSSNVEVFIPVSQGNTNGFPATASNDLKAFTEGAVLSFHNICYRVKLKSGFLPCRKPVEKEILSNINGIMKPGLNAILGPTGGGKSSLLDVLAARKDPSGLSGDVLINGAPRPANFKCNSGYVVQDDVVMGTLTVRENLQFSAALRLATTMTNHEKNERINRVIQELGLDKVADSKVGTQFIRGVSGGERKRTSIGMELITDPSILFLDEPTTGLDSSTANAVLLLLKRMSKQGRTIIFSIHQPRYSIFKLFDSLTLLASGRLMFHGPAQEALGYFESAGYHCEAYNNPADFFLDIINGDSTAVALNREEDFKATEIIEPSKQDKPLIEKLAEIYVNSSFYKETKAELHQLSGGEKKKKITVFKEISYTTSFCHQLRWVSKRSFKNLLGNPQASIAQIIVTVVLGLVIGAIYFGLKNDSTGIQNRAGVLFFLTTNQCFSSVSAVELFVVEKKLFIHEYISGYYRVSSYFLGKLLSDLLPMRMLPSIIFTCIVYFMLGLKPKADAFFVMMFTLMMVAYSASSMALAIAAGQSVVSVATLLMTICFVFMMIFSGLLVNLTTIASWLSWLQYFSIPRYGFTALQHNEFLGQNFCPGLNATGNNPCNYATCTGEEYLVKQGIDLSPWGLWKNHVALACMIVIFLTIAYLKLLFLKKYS

[2] = molecular target: T1, Broad substrate specificity ATP-binding cassette transporter ABCG2; assay: Inhibition of human ABCG2 expressed in MDCK2 cells assessed as reduction in Hoechst 33342 efflux pre-incubated for 30 mins before Hoechst 33342 addition and measured for 120 mins by microplate reader analysis; assay type: cell-based
Procedure, shortened: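 Compound dilutions up to 10 µM (from 10 mM DMSO stocks) pre-incubated 30 min at 37 °C. Hoechst 33342 then added from 6 µM solution. Fluorescence (ex 355/em 460 nm) read each 60 s over 120 min.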

ABCB1 = ABCB1 (Homo sapiens, UniProt P08183); assay: Inhibition of ABCB1 in human A2780/ADR cells assessed as reduction in calcein AM efflux at 10 uM pre-incubated for 30 mins before calcein AM addition and measured for 60 mins by microplate reader analysis relative to control; assay type: cell-based; conditions: probe calcein AM
ABCB1, sequence (P08183 whole entry): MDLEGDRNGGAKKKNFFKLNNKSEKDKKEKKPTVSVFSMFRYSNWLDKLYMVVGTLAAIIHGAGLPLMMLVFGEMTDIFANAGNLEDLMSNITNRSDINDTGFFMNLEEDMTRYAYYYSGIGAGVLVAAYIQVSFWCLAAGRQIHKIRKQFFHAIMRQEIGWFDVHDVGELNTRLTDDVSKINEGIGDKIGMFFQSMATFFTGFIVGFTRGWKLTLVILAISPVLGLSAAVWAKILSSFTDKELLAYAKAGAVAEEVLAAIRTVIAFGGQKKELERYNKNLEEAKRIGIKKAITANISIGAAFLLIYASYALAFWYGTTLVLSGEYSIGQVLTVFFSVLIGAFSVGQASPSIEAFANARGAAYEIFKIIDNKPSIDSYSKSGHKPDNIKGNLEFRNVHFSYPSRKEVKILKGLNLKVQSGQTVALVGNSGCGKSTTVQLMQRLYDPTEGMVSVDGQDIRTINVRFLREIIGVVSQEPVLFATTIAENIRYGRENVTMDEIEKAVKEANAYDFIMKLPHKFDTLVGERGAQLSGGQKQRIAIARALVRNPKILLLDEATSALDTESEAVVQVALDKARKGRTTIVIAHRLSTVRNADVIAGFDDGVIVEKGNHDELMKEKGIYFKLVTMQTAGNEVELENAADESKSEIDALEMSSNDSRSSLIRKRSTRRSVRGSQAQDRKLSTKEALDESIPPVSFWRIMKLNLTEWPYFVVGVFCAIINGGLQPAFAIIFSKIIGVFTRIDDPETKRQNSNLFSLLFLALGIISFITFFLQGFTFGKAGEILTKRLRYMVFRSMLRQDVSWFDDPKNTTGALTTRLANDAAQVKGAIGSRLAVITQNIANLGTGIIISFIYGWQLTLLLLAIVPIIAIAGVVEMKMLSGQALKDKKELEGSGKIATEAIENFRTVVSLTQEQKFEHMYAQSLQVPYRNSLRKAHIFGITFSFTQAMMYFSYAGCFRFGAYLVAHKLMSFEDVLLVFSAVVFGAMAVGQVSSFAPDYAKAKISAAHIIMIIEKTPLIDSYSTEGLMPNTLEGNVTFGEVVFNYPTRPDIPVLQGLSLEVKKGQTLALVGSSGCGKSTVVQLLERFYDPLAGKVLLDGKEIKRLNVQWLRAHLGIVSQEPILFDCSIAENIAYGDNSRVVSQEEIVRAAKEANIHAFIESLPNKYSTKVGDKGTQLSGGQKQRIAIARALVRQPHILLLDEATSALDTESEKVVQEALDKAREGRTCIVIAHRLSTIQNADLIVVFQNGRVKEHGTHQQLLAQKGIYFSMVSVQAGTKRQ
Procedure, shortened: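 Compound at 10 µM pre-incubated 30 min at 37 °C. Calcein AM added from 3.125 µM solution. Fluorescence (ex 485/em 520 nm) read every 60 s for 60 min.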

[3] = Solubility in pH 7.4 Krebs-HEPES buffer at 10 uM after 2 hrs by UV-visible spectrophotometric analysis; assay type: physicochemical; conditions: pH 7.4, 2 h
Procedure, shortened: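 10 µM test solutions prepared from DMSO stocks as for the Hoechst 33342 assay, in Krebs-HEPES pH 7.4. Absorbance at an absorption peak maximum recorded every 120 s for 2 h at room temperature by UV/visible spectrophotometer.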

[4] = molecular target: ATP-dependent translocase ABCB1 (Homo sapiens, UniProt P08183); assay: Inhibition of ABCB1 in human A2780/ADR cells assessed as reduction in calcein AM efflux pre-incubated for 30 mins before calcein AM addition and measured for 60 mins by microplate reader analysis relative to control; assay type: cell-based
ATP-dependent translocase ABCB1, sequence (P08183 whole entry): as above

[5] = molecular target: T1, Broad substrate specificity ATP-binding cassette transporter ABCG2; assay: Reversal of human ABCG2-mediated resistance to SN-38 in human ABCG2 expressed MDCK2 cells assessed as reduction in SN-38 GI50 after 72 hrs by MTT assay
ABCG2 = molecular target: T2, ABCG2 (Homo sapiens, UniProt Q9UNQ0); assay: Ratio of IC50 for human ABCG2 expressed in baculovirus infected Sf9 cell membrane assessed as inhibition of vanadate sensitive quercetin-stimulated ATPase activity to IC50 for human ABCG2 expressed in baculovirus infected Sf9 cell membrane assessed as inhibition of vanadate sensitive basal ATPase activity; conditions: read-out: Ratio IC50
T2 sequence (Q9UNQ0 whole entry): T1 sequence (Q9UNQ0 whole entry)

[6] = Cytotoxicity against MDCK2 cells expressing human ABCG2 assessed as reduction in cell viability after 72 hrs by MTT assay; assay type: ADME, cell-based, Canis lupus familiaris; conditions: dog, MDCK2 (MDCK-II) cells expressing human ABCG2
Procedure, shortened: (§1)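 MDCK II cells retrovirally transfected with human ABCG2-GFP cDNA, and wild-type MDCK II, in DMEM with 10% FBS. Seeded at 3 x 10^3 cells/well and attached 6 h at 37 °C, 5% CO2. Compounds up to 100 µM for 72 h. Controls were 10% DMSO and medium. MTT (5 mg/ml) added for 1 h, read at 570 nm minus 690 nm. Data normalised; GI50 from variable-slope sigmoidal fit.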

[7] = Ratio of GI50 for MDCK2 cells expressing human ABCG2 to IC50 for human ABCG2 expressed in MDCK2 cells
[8] = molecular target: T1, Broad substrate specificity ATP-binding cassette transporter ABCG2; assay: Inhibition of human ABCG2 expressed in baculovirus infected Sf9 cell membrane assessed as inhibition of vanadate sensitive ATPase activity at 1 uM after 20 mins by colorimetric method; conditions: sf9, 20 min
[9] = Ratio of GI50 for wild-type MDCK2 cells to IC50 for human ABCG2 expressed in MDCK2 cells
[10] = molecular target: T1, Broad substrate specificity ATP-binding cassette transporter ABCG2; assay: Inhibition of human ABCG2 expressed in baculovirus infected Sf9 cell membrane assessed as inhibition of vanadate sensitive basal ATPase activity after 20 mins by colorimetric method
Procedure, shortened: (§2)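 Cholesterol-loaded membranes from Sf9 cells infected with baculovirus carrying human wild-type ABCG2; 10 µg protein per reaction. Buffer: 40 mM MOPS-Tris pH 7.0, 50 mM KCl, 2 mM DTT, 0.5 mM EGTA-Tris, 5 mM azide, 1 mM ouabain. Started with 3.3 mM MgATP, 20 min at 37 °C, stopped with SDS. Pi measured by molybdate/ascorbate colour at 880 nm against K2HPO4 standard.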

[11] = molecular target: T1, Broad substrate specificity ATP-binding cassette transporter ABCG2; assay: Inhibition of human ABCG2 expressed in baculovirus infected Sf9 cell membrane assessed as inhibition of vanadate sensitive quercetin-stimulated ATPase activity after 20 mins by colorimetric method
Procedure, shortened: as §2

[12] = Cytotoxicity against wild-type MDCK2 cells assessed as reduction in cell viability after 72 hrs by MTT assay; assay type: cell-based, Canis lupus familiaris; conditions: dog, wild-type MDCK2 (MDCK-II) cells
Procedure, shortened: as §1

SMILES | inhibition at 1 h, 10 µM (ABCB1) | IC50 ([2]; read-out: IC50) | IC50 [4] | also measured
c1ccc(C2NCCc3c2[nH]c2ccccc32)cc1 (centres undefined) | < 25% | – | – | IC50 [1]: Not Active; IC50 [2]: Not Active
COc1cccc(C2NCCc3c2[nH]c2ccccc32)c1 (centres undefined) | < 25% | – | – | IC50 [1]: Not Active; IC50 [2]: Not Active
c1ccc(CN2CCc3c([nH]c4ccccc34)C2c2ccccc2)cc1 (centres undefined) | < 25% | > 10000 nM | – | solubility [3]: Soluble
COc1ccc(C2c3[nH]c4ccccc4c3CCN2C(=O)c2ccccc2)cc1 (centres undefined) | > 25% | 2210 nM | 12000 nM | –
O=C(c1ccccc1)N1CCc2c([nH]c3ccccc23)C1c1ccc(Cl)cc1 (centres undefined) | < 25% | 741 nM | – | IC50 ([1]; read-out: IC50): 784 nM; Activity [5]: Dose-dependent effect; selectivity ratio (ABCG2): 9.3; GI50 at 72 h [6]: 18100 nM; Ratio [7]: 20 - 30; inhibition (INH) [8]: Active; Ratio [9]: 20 - 30; IC50 [10]: 60 nM; IC50 [11]: 560 nM; GI50 at 72 h [12]: 16400 nM
O=C(c1ccccc1)N1CCc2c([nH]c3ccccc23)C1c1ccc(F)c(F)c1 (centres undefined) | > 25% | 1100 nM | 8760 nM | IC50 ([1]; read-out: IC50): 1800 nM
Cc1ccc(C2c3[nH]c4ccccc4c3CCN2C(=O)c2ccccc2)cc1 (centres undefined) | < 25% | 1430 nM | – | –
CCn1c2c(c3ccccc31)CCN(C(=O)c1cccc(OC)c1)C2c1ccc(Cl)c(Cl)c1 (centres undefined) | < 25% | > 10000 nM | – | solubility [3]: Soluble
O=C(c1cccc2ccccc12)N1CCc2c([nH]c3ccccc23)C1c1ccc(Cl)c(Cl)c1 (centres undefined) | < 25% | 1320 nM | – | –
O=C(c1ccc(Cl)cc1)N1CCc2c([nH]c3ccccc23)C1c1ccc(Br)cc1 (centres undefined) | < 25% | 1780 nM | – | –
COc1ccc2[nH]c3c(c2c1)CCN(C(=O)c1ccccc1)C3c1ccc(Cl)c(Cl)c1 (centres undefined) | < 25% | 382 nM | – | Activity [5]: Dose-dependent effect; selectivity ratio (ABCG2): 10.4; GI50 at 72 h [6]: 4170 nM; Ratio [7]: <=20; inhibition (INH) [8]: Active; Ratio [9]: <=20; IC50 [10]: 29 nM; IC50 [11]: 299 nM; GI50 at 72 h [12]: 5270 nM
COc1ccc(C(=O)N2CCc3c([nH]c4ccccc34)C2c2ccc(C(F)(F)F)cc2)cc1 (centres undefined) | < 25% | 1230 nM | – | solubility [3]: Soluble
COc1cccc(C2c3[nH]c4ccccc4c3CCN2C(=O)c2ccccc2)c1 (centres undefined) | > 25% | 1920 nM | 6220 nM | –
O=C(c1ccc(Cl)cc1)N1CCc2c([nH]c3ccccc23)C1c1ccc(Cl)c(Cl)c1 (centres undefined) | < 25% | 1030 nM | – | –
CCn1c2c(c3ccccc31)CCN(C(=O)c1ccccc1)C2c1ccccc1 (centres undefined) | > 25% | 10400 nM | 9230 nM | solubility [3]: Soluble
O=C(c1ccccc1)N1CCc2c([nH]c3ccccc23)C1c1cccc(Cl)c1 (centres undefined) | > 25% | 869 nM | 22500 nM | IC50 ([1]; read-out: IC50): 811 nM
